# HTR1E antagonist: blocks the human 5-HT1E serotonin receptor. AID 571. CHO 5-HT1E Ga15 NFAT-bla reporter, FRET, antagonist. inhibition, % at 6 µM. P28566. 65,000 tested, 0.99% active;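 active = inhibition above a set limit, the mean inhibition across every tested compound plus 3 SD, cut at about 29% in these data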;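 note: signal is the 460 over 535 nm emission ratio of beta-lactamase substrate; 0% = agonist plus DMSO wells and 100% = wells without agonist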
# Target sequence (P28566 whole entry, looked up): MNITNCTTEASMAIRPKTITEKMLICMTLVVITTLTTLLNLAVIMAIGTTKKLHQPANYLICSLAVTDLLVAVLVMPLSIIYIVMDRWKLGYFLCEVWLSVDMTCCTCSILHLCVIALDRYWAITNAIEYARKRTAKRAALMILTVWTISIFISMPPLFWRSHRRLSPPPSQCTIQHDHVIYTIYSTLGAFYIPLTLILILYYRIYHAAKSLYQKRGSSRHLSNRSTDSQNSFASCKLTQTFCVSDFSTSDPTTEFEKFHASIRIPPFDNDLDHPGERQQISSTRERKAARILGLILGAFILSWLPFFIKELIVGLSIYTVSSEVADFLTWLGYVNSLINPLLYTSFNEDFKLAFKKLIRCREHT
# S1P1 ag pot: agonists and agonism potentiators of human S1P1 receptor; P21453; S1P1 CRE-bla cells, forskolin, beta-lactamase FRET, potentiator mode; S1P1 agonist co-added at EC20, 2 nM; 100% = saturating reference agonist, 0% = basal; activation, % at 9.5 µM; 56,000 tested, 0.57% active; AID 449;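 active = activation above a cutoff set at the mean activation of all tested compounds plus 3 SD, cut at about 54% in these data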;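 note: forskolin at 4 µM as EC80 and the EC20 agonist is SEW2871; 100% = SEW2871 at its EC100 plus forskolin at EC80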
# HTR1A agonist: 5-HT1a (human) receptor agonism. activation, % at 10 µM. 65,000 tested, 0.56% active. CHO 5-HT1a Ga15 NFAT-bla reporter, FRET ratio; 0% basal, 100% maximal reference agonist. P08908;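 active = activation above the screen-wide mean activation plus 3 SD, cut at about 19% in these data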;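 note: 0% = DMSO wells and 100% = 5-CT at EC100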
# 5HT1a antag: blocks the human serotonin 5-HT1a receptor; 62,000 tested, 0.68% active; P08908; inhibition, % at 10 µM; CHO 5-HT1a Ga15 NFAT-bla reporter, antagonist mode;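 active = inhibition above the mean of all tested compounds plus 3 SD, cut at about 43% in these data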;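 note: receptor stimulated by 5-CT agonist at 100 nM near EC80; beta-lactamase reporter measured by ratiometric fluorescence of a cleavable substrate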
# S1P3 agonist: activates the human S1P3 receptor. S1P3 NFAT-BLA reporter cells, agonism, FRET ratio; relative to 1 µM S1P, basal subtracted. activation, % at 4.5 µM. 60,000 tested, 0.1% active;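 active = activation above the screen-wide mean plus 3 SD, cut at about 4.5% in these data, passing the limit was not always enough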
#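 Material: Human S1P3 NFAT-BLA reporter CHO cells | Incubation: Overnight plating, 4 h compound 37 °C, 2 h substrate RT | Signal: FRET β-lactamase substrate fluorescence, excitation 405 nm, 460/535 nm emission ratio, background-subtracted | Compound: 4.5 µM final, single dose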
# 5HT1E ag: activates the human 5-HT1E serotonin receptor. P28566. CHO 5-HT1E Ga15 NFAT-bla reporter, FRET; 0% DMSO wells, 100% control agonist wells. 65,000 tested, 0.69% active. activation, % at 6 µM. AID 574;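 active = activation above a set limit, the screen-wide mean activation plus 3 SD, cut at about 8.5% in these data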;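 note: 100% = positive control agonist at 1 µM giving full maximal response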
# Starred values were filed as active, the others as inactive; / = no result shown. Sampled rows, rich in hits. Any-hit rate of the full collection: about 3%.
SMILES,HTR1E antagonist,S1P1 ag pot,HTR1A agonist,5HT1a antag,S1P3 agonist,5HT1E ag
O=C1CC(C(=O)Nc2ccccc2)C2(CCCC2)O1 (stereo not drawn),1,/,-1,1,/,14*
CCOc1ccccc1-c1nnc(SCC(=O)NC2CC3CCC2C3)n1CC (stereo not drawn),-1,-12,-5,2,-1,11*
O=C(CSc1ncnc2c1oc1ccccc12)NC1CCCCC1,-4,-19,2,-11,0,0
Cc1nn(C(=O)c2cc3sccc3[nH]2)c(C)c1C,0,-11,0,32,0,0
O=C(O)C1CCCCC1C(=O)NCCc1ccncc1 (stereo not drawn),0,-20,-4,1,0,-1
CCC(C)C(NCc1cccc(C)c1)C(=O)O (stereo not drawn),12,/,1,-2,/,-2
CCc1nc(SCc2ccc(C(=O)OC)o2)c2c(=O)n(C)c(=O)n(C)c2n1,16,-8,1,-5,0,1
COc1ccc2c(c1)sc1nc(-c3ccccc3)cn12,75*,-14,1,65*,-1,-1
O=C(CSc1nnc(NCc2ccccc2)s1)c1ccco1,6,5,-3,1,-1,0
CCOC(=O)C(Oc1ccc(=O)n(-c2ccccc2)n1)C(C)=O (stereo not drawn),11,-6,-1,0,-1,-1
COc1cccc(C(=O)Cn2c(=N)n(C)c3ccccc32)c1,11,-8,0,47*,-1,1
COC(=O)CN(c1ccc(OC)cc1)S(=O)(=O)c1ccc(OC)c(OC)c1,4,/,20*,0,2,1
O=C(NCc1ccccn1)c1ccc(N2CCCC2=O)cc1,2,-22,-2,4,-1,0
CS(=O)(=O)N(CC(=O)N1CCCC1)c1ccc(OCc2ccccc2)cc1,2,/,1,-5,-2,-1
COCCCNC(=O)c1ccc(CS(=O)(=O)c2ccc(OC)cc2)o1,31*,-9,0,10,-1,-1
CCCN(C#N)c1nc(NCC)nc(NC(C)C)n1,29*,-26,-1,8,0,1
COc1ccc(-c2csc3nc(C)n(-n4cccc4)c(=O)c23)cc1OC,8,-6,0,-1,-1,-1
COc1ccc2c(-c3ccccc3)cc3nnnn3c2c1,30*,-39,-1,-3,0,0
C=CCn1c(SCC(=O)c2ccc(OC)cc2)nnc1C(C)NC(=O)c1cccs1 (stereo not drawn),4,/,0,-9,0,1
c1ccc(CCn2nnnc2C(c2cccnc2)N2CCN(c3ccccc3)CC2)cc1 (stereo not drawn),1,-1,-1,9,-1,9.9*
Cc1c(S(=O)(=O)N2CCc3ccccc3C2)c(=O)n(C)c(=O)n1C,5,2,-4,15,-1,-1
C=CCn1c(SCC(=O)N2CCOCC2)nc2scc(-c3ccco3)c2c1=O,13,-27,29*,1,-1,-2
O=S(=O)(c1ccc2oc(-c3ccncc3)nc2c1)c1ccc2oc(-c3ccncc3)nc2c1,-14,-16,27*,-16,0,1
CCCCN(CC)CCCNC(=O)c1cc2c(=O)n(C)c3ccccc3c2n1C,-2,-43,-2,-3,0,17*
CC(=O)N1CCN(c2ccccc2NC(=O)COc2ccc(Cl)cc2Cl)CC1,15,30,2,29,-1,0
SMILES,HTR1E antagonist,S1P1 ag pot,HTR1A agonist,5HT1a antag,S1P3 agonist,5HT1E ag
Cc1cc(C)n(-c2nc(NCCCO)c3c4c(sc3n2)CCCC4)n1,11,-84,10,-18,41*,1
Cc1nnc(NCc2ccco2)c2ccccc12,-7,0,-1,-15,-1,-1
c1ccc(Cn2nnc3c(N4CCN(Cc5ccc6c(c5)OCO6)CC4)ncnc32)cc1,5,20,-1,5,0,0
O=C(NCCc1c[nH]c2ccccc12)C1CCN(c2nnc(N3CCCC3=O)s2)CC1,-8,-23,0,6,0,46*
CCC(NC(=O)Nc1nnc(C(F)(F)F)s1)(C(F)(F)F)C(F)(F)F,66*,112*,-1,/,-10,-1
Cc1ccc(C)c(C(=O)NCc2ccncc2)c1,-4,3,-1,-1,4,-1
C=CCn1c(SCC(=O)N2CCN(C(=O)c3ccco3)CC2)nc2sc(CC)cc2c1=O,16,-1,2,-1,-1,-2
C/C(N)=C(/C#N)C(=O)CSc1nnc(Nc2c(C)cccc2C)s1,-3,-14,-1,3,0,-1
CCOc1ccc(NC(=O)CCN2CCN(S(=O)(=O)c3cc(Cl)ccc3OC)CC2)cc1,9,-6,-1,-10,0,-1
c1ccc(CN2CCN(c3ncccn3)CC2)nc1,1,-19,1,-16,-1,1
O=C1NCCCC1C(=O)N1CCN(C(=O)C2CCCNC2=O)CC1 (stereo not drawn),3,15,-1,-5,-1,0
COc1cccc(-c2cc(C(F)(F)F)nc(N3CCCCC3)n2)c1,-6,/,99*,-4,/,0
CC(C)CCNC(=O)Cn1c(=O)oc2cc(S(=O)(=O)N3CCc4ccccc43)ccc21,35*,10,1,30,-1,-1
CC(C)Cc1nc2oc3c(NCc4cccnc4)ncnc3c2c2c1CCC2,35*,-59,0,-2,0,2
COc1ccc(-c2nnc(SCC(=O)N(Cc3ccccc3)C(C)(C)C)o2)cc1OC,-1,8,-2,-7,-1,0
O=C1C(Cl)=C(N2CCCCC2)C(=O)N1c1ccccc1,-6,8,0,17,-2,-1
CC(C)(C)c1csc(NC(=O)c2ccc(Cl)s2)n1,19,27,-1,35,0,-1
CCN1CCN(C(=O)c2ccc(NS(=O)(=O)c3ccccc3)cc2)CC1,-12,/,-1,-4,-1,0
CC(C)(C)OC(=O)N[C@@H](Cc1ccccc1)c1nnc(S(=O)(=O)Cc2ccccc2)o1,55*,86*,-3,78*,0,1
Nc1cc(C(=O)O)ccc1Nc1ccc(F)c(F)c1,-8,-1,-2,-6,-1,33*
O=S(=O)(c1ccc(S(=O)(=O)N(Cc2ccc(F)cc2)C2CCCC2)cc1)N1CCCC1,31*,16,1,29,-1,-1
CCn1c(=O)cc(SCC(=O)NCCCN2CCN(c3ccc(F)cc3)CC2)c2ccccc21,-8,/,4,47*,/,0

# Bioassay records (PubChem BioAssay)
